T cruzi growth-1 = T. cruzi intracellular proliferation inhibitors, primary screen, cell-based, beta-gal Tulahuen parasites, NIH3T3 host, luminescence. T. cruzi beta-gal in NIH3T3, GalScreen luminescence, 90 h. inhibition, % at 8.34 µM. hit rate 5.9% among 77,000. AID 624255, 2012;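 active = mean inhibition above about 93%, with at least 55% of replicates each passing it, limit read from the data, passing the limit was not always enough; inconclusive = only one of those two conditions holds; inactive = neither condition holds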
IDH1 mut inh = inhibitors of IDH1 R132H reductase, primary screen, biochemical, plate reader, single point; Isocitrate dehydrogenase [NADP] cytoplasmic (Homo sapiens), O75874; diaphorase/resazurin fluorescence, 60 min; inhibition, % at 10 µM; hit rate 0.18% among 70,000; AID 624101, 2012; in the data active = inhibition above about 34%; inconclusive = no clear call, values can overlap the other calls; inactive = below about 11%;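 also: 0% = DMSO and 100% = no enzyme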
GASC1 inh = inhibitors of GASC-1 (KDM4C) histone demethylase, primary screen, biochemical, single concentration HTS; GST-KDM4C 2-372, H3K9me3 peptide, LANCE TR-FRET; hit rate 0.15% among 96,000; AID 720574, 2013; Lysine-specific demethylase 4C (Homo sapiens), Q9H3R0; inhibition, % at 12.5 µM;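 active = mean replicate inhibition above about 25%, with at least 55% of replicates also reaching it, limit read from the data, passing the limit was not always enough; inconclusive = only one of those two conditions met; inactive = neither condition met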
Target sequence (Q9H3R0 2-372 limits assumed): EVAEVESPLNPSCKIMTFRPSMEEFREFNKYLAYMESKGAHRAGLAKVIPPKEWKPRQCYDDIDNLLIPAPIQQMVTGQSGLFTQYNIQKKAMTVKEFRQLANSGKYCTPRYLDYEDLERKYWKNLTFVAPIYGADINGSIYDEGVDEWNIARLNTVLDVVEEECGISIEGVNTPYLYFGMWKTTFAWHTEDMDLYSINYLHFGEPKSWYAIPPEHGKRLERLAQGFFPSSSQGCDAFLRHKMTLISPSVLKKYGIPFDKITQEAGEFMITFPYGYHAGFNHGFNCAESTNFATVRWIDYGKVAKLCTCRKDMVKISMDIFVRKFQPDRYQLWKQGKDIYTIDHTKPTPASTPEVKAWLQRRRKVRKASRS
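reagent = H3K9me3 peptide substrate, Fe(II), 2-oxoglutarate | system = GST-tagged GASC-1 (JMJD2C) catalytic fragment, aa 2-372 | amount = enzyme final amount 10 nM | read-out = Fall in 671/618 emission ratio as inhibition | medium = HEPES buffer, pH 7.5, plus ascorbate | schedule = 30 min reaction, 60 min detection, RT | measured by = LANCE TR-FRET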
T cruzi growth-2 = T. cruzi intracellular proliferation inhibitors, confirmation, cell-based, NIH3T3 host, beta-gal parasite, luminescence, cherry-pick; shares compounds with T cruzi growth-1; inhibition, % at 8.35 µM; hit rate 72% among 5,600; T. cruzi beta-gal in NIH3T3, GalScreen luminescence, 90 h;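 active = mean replicate inhibition above about 95% and at least 55% of replicates individually reaching it, limit read from the data; inconclusive = only one of the two criteria is met; inactive = neither criterion is met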
T cruzi growth-3 = inhibitors of intracellular T. cruzi replication, confirmation, NIH3T3 host cells, beta-gal parasites, cherry-pick, set 2. shares compounds with T cruzi growth-1. T. cruzi beta-gal in NIH3T3, GalScreen luminescence, 90 h. inhibition, % at 2.09 µM. hit rate 21% among 5,600;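 active = mean inhibition above about 95%, with at least 55% of replicates also reaching it, limit read from the data; inconclusive = meets just one of the two conditions; inactive = meets neither condition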;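 also: plate controls were neutral control median for no effect and positive control median for full effect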
3T3 cytotox = cytotoxicity in mouse NIH/3T3 fibroblasts, confirmation, cytotoxicity control for T. cruzi proliferation inhibitor project, cell-based, cherry-pick, single point | shares compounds with T cruzi growth-1 | NIH/3T3 viability, CellTiter-Glo ATP luminescence, 90 h | cytotoxicity (signal decrease), % at 8.35 µM | hit rate 14% among 5,600 | AID 651742, 2012;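 active = mean signal decrease across replicates above about 35% based on untreated-well scatter, with enough replicates individually passing, limit read from the data; inconclusive = no rule stated though some were filed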;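 also: 0% = median of neutral control wells and 100% = median of positive control wells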
3T3 cytotox 2 = NIH/3T3 fibroblast cytotoxicity, confirmation, cytotoxicity control, cell-based, cherry-pick, single point, set 2; hit rate 56% among 5,600; shares compounds with T cruzi growth-1; NIH/3T3 viability, CellTiter-Glo ATP luminescence, 90 h; inhibition, % at 24.9 µM;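 active = mean loss of cell viability signal at or above a set limit, and enough replicates individually reaching it; inconclusive = meets only the mean limit or only the replicate share; inactive = meets neither condition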;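 also: 0% = median of neutral control wells and 100% = median of positive control wells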
* = called active by the depositor. Only a selection was taken, and hits are over-represented in it overall.

What do the screens show for `Cc1noc(C)c1S(=O)(=O)N(C)C[C@H]1OCCCC[C@@H](C)Oc2ccc(NC(=O)Nc3cccc4ccccc34)cc2C(=O)N([C@H](C)CO)C[C@@H]1C`?
T cruzi growth-1: 77; IDH1 mut inh: -2; GASC1 inh: -6

How did O=C(NC[C@@H]1N[C@@H](CO)[C@@H]1c1ccc(C2=CCCC2)cc1)c1ccccc1 do in these assays?
T cruzi growth-1: 113*; GASC1 inh: -3; T cruzi growth-2: 108*; T cruzi growth-3: 82; 3T3 cytotox: 39*; 3T3 cytotox 2: 107*

What do the screens show for `COc1ccc(NC(=O)N2CCCCN3[C@H](C2)[C@@H](c2ccc(-c4ccccc4F)cc2)[C@@H]3CO)cc1`?
T cruzi growth-1: 58; GASC1 inh: -1

What do the screens show for `C[C@@H]1CCCCO[C@@H](CN(C)CC2CC2)[C@H](C)CN([C@@H](C)CO)C(=O)c2cc(NC(=O)Nc3ccc(C(F)(F)F)cc3)ccc2O1`?
T cruzi growth-1: 26; GASC1 inh: -1

How did O=C(NCC(c1ccccc1)c1c[nH]c2ccccc12)Nc1ccc(Cl)cc1 (centres undefined) do in these assays?
IDH1 mut inh: 0

How did C[C@@H]1CCCCO[C@H](CN(C)Cc2ccc3c(c2)OCO3)[C@H](C)CN([C@H](C)CO)C(=O)c2cc(NC(=O)Nc3cccc4ccccc34)ccc2O1 do in these assays?
T cruzi growth-1: 136*; GASC1 inh: -3; T cruzi growth-2: 107*; T cruzi growth-3: 118*; 3T3 cytotox: inconclusive; 3T3 cytotox 2: 94*

Results for C[C@@H]1CN([C@H](C)CO)C(=O)c2cccc(NC(=O)NC3CCCCC3)c2O[C@H]1CN(C)Cc1ccc(Oc2ccccc2)cc1 ?
T cruzi growth-1: inconclusive; GASC1 inh: 0; T cruzi growth-2: 98*; T cruzi growth-3: 108*; 3T3 cytotox: -14; 3T3 cytotox 2: 104*

How did COc1ccc(S(=O)(=O)N2CCCCN3[C@H](CO)[C@H](c4ccc(C#CC(C)C)cc4)[C@H]3C2)cc1 do in these assays?
T cruzi growth-1: 102*; GASC1 inh: 0; T cruzi growth-2: 105*; T cruzi growth-3: 98*; 3T3 cytotox: 72*; 3T3 cytotox 2: 73*

How did CC(C)(C)NS(=O)(=O)c1ccc(OCC(=O)N2CCOCC2)cc1 do in these assays?
IDH1 mut inh: 0

Results for C[C@@H]1CN([C@@H](C)CO)S(=O)(=O)c2ccc(-c3ccccc3F)cc2O[C@H]1CN(C)Cc1ccncc1 ?
T cruzi growth-1: 116*; IDH1 mut inh: 1; GASC1 inh: 1; T cruzi growth-2: 88; T cruzi growth-3: 97*; 3T3 cytotox: 65*; 3T3 cytotox 2: 101*

How did Cc1cccc(NC(=O)CSc2nc3ncnc(N)c3[nH]2)c1 do in these assays?
IDH1 mut inh: 2

How did CC(C)CC#Cc1cnc2c(c1)C(=O)N([C@@H](C)CO)C[C@@H](C)[C@@H](CN(C)C(=O)Nc1cc(F)ccc1F)O2 do in these assays?
T cruzi growth-1: inconclusive; GASC1 inh: -1; T cruzi growth-2: 104*; T cruzi growth-3: 42; 3T3 cytotox: 36*; 3T3 cytotox 2: 74*

What do the screens show for `Cc1ccc2nc(-c3cccnc3)cc(C(=O)Nc3scc(-c4ccc(C)c(C)c4)c3C(N)=O)c2c1`?
IDH1 mut inh: 0

Results for O=C(c1ccccc1F)N1CC[C@@H]2[C@@H](CO)Nc3ccc(C#Cc4ccccc4)cc3[C@@H]21 ?
T cruzi growth-1: inconclusive; GASC1 inh: -5; T cruzi growth-2: 109*; T cruzi growth-3: 86; 3T3 cytotox: 9; 3T3 cytotox 2: 104*

What do the screens show for `C[C@H]1CN([C@@H](C)CO)S(=O)(=O)c2ccc(C#Cc3ccccn3)cc2O[C@H]1CN(C)Cc1ccc(F)cc1`?
T cruzi growth-1: 116*; IDH1 mut inh: 0; GASC1 inh: -2; T cruzi growth-2: 103*; T cruzi growth-3: 76; 3T3 cytotox: 3; 3T3 cytotox 2: 37*

What do the screens show for `CCC(=O)N1CC[C@@H]2[C@H]1c1cc(C#Cc3ccc(F)cc3)ccc1N[C@@H]2CO`?
T cruzi growth-1: 51; GASC1 inh: 0

What do the screens show for `Cc1ccc(S(=O)(=O)Nc2ccc3c(c2)C(=O)N([C@H](C)CO)C[C@H](C)[C@@H](CN(C)C(=O)Nc2ccc(C(F)(F)F)cc2)OCCCC[C@@H](C)O3)cc1`?
T cruzi growth-1: 101*; IDH1 mut inh: 1; GASC1 inh: 1; T cruzi growth-2: 105*; T cruzi growth-3: 72; 3T3 cytotox: 1; 3T3 cytotox 2: 17

What do the screens show for `Cc1cc(C)c(NC(=O)CN(C)S(=O)(=O)c2ccc3ccccc3c2)c(C)c1`?
IDH1 mut inh: 0

How did Cc1c(CCC(=O)O)c(=O)oc2c(C)c(OCc3cccc4ccccc34)ccc12 do in these assays?
IDH1 mut inh: 0

What do the screens show for `COc1cccc(S(=O)(=O)N(C)C[C@H]2OCc3cn(nn3)CCCC(=O)N([C@H](C)CO)C[C@H]2C)c1`?
T cruzi growth-1: 38; GASC1 inh: 0

What do the screens show for `CC(C)NC(=O)N(C)C[C@@H]1Oc2ccc(NS(=O)(=O)c3ccccc3)cc2CC(=O)N([C@@H](C)CO)C[C@H]1C`?
T cruzi growth-1: -10; IDH1 mut inh: -5; GASC1 inh: 0

Results for C[C@H](CO)N1C[C@H](C)[C@H](CN(C)C(=O)Nc2cc(F)ccc2F)Oc2cc(/C=C/c3ccccc3)ccc2S1(=O)=O ?
IDH1 mut inh: 0; GASC1 inh: -1

How did O=C(C[C@@H]1CC[C@H]2[C@@H](COC[C@H](O)CN2Cc2cccc(F)c2)O1)NCC1CCCCC1 do in these assays?
T cruzi growth-1: -36; GASC1 inh: 1

How did COc1ccc(C#Cc2ccc3c(c2)[C@@H]2[C@@H](CCN2C(=O)c2ccncc2)[C@@H](CO)N3)cc1 do in these assays?
T cruzi growth-1: 122*; GASC1 inh: 1; T cruzi growth-2: 105*; T cruzi growth-3: 57; 3T3 cytotox: -18; 3T3 cytotox 2: 13

How did CCOc1cc([N+](=O)[O-])ccc1NC(=O)CC1Sc2ccccc2NC1=O (centres undefined) do in these assays?
IDH1 mut inh: 0

Results for O=C(C1CCCCC1)N1C[C@H]2[C@@H](c3ccccc31)[C@@H](CO)N2Cc1ccccc1Cl ?
T cruzi growth-1: 101*; GASC1 inh: 0; T cruzi growth-2: 103*; T cruzi growth-3: 24; 3T3 cytotox: 15; 3T3 cytotox 2: 34

What do the screens show for `C[C@H](CO)N1C[C@H](C)[C@H](CN(C)C(=O)c2ccncc2)Oc2cc(/C=C/c3ccccc3)ccc2S1(=O)=O`?
T cruzi growth-1: 103*; IDH1 mut inh: -2; GASC1 inh: -3; T cruzi growth-2: 97*; T cruzi growth-3: 80; 3T3 cytotox: 19; 3T3 cytotox 2: 59*
